Experimental findings from ChEMBL document CHEMBL4392849, “Design, synthesis, evaluation and molecular modeling study of 4-N-phenylaminoquinolines for Alzheimer disease treatment” (Bioorg Med Chem Lett, 2019) are described below.

One assay deals with Cholinesterase (Equus caballus, UniProt P81908). Briefly: Inhibition of equine serum BChE using butyrylthiocholine iodide as substrate preincubated for 15 mins followed by substrate addition by Ellman's method. Format: single protein. The method, boiled down: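 Ellman method run at pH 8.0 in 0.1 M sodium phosphate buffer. Compounds come from 10 mM DMSO stocks diluted in buffer. Enzyme solution is 0.05 U/ml and DTNB stock is 10 mM. These are held 15 min at 25°C, then 7.5 mM butyrylthiocholine iodide stock is added. Percent inhibition comes from hydrolysis rate with versus without inhibitor.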

The next assay deals with Acetylcholinesterase (Electrophorus electricus, UniProt O42275). Briefly: Inhibition of electric eel AChE using acetylthiocholine iodide as substrate preincubated for 15 mins followed by substrate addition by Ellman's method.
Sequence of Acetylcholinesterase (O42275 whole entry): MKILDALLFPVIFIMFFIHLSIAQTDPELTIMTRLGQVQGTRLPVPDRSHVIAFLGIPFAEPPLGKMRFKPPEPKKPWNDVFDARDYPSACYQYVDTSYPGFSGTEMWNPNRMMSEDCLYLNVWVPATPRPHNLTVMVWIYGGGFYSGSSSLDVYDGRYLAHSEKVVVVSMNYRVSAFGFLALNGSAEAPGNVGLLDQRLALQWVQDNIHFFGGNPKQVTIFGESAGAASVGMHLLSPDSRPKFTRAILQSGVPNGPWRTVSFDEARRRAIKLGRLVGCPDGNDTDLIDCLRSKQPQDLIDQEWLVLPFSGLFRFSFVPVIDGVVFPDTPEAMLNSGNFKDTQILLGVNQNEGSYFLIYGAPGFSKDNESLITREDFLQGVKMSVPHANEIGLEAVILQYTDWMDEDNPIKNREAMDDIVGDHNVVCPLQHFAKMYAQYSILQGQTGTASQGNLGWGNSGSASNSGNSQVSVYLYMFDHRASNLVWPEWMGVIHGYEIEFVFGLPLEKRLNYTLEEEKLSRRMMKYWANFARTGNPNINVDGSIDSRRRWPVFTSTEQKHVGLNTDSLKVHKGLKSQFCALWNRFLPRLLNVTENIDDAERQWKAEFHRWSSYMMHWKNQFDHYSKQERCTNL

Sequence of Cholinesterase (P81908 whole entry): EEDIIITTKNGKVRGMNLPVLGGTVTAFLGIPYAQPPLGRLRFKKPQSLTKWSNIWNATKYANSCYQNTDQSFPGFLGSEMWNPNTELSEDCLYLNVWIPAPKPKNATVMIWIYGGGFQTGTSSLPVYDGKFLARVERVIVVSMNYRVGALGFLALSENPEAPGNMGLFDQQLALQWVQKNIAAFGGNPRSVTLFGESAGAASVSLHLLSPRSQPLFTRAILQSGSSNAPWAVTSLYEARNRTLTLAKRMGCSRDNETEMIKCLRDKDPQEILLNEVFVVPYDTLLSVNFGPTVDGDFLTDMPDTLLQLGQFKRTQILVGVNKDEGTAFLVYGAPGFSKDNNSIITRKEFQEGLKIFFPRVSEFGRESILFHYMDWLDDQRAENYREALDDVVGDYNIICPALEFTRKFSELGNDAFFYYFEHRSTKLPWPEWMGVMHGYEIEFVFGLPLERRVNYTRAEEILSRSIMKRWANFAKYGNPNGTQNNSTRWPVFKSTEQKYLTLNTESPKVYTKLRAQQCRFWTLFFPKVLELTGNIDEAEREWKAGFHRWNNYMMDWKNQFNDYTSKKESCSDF

As to `COc1cc2c(Nc3ccc(O)cc3)c([N+](=O)[O-])cnc2cc1OCCCN(C)Cc1ccccc1`, the values for the half-maximal inhibitory concentration (IC50) against Cholinesterase and at Acetylcholinesterase were 17.4 µM and 0.74 µM, respectively.

On to `COc1cc2c(Nc3ccccc3)c([N+](=O)[O-])cnc2cc1OCCCN(C)Cc1ccccc1`, for which the IC50 against Cholinesterase was 10.1 µM; against Acetylcholinesterase, 0.65 µM.

As to `COc1cc2c(Nc3cccc(C)c3)c([N+](=O)[O-])cnc2cc1OCCCN(C)Cc1ccccc1`, the IC50 on Cholinesterase came out at 2.78 µM; on Acetylcholinesterase, 1.86 µM.

For `COc1ccc(Nc2c([N+](=O)[O-])cnc3cc(OCCCN(C)Cc4ccccc4)c(OC)cc23)cc1`, the concentration for half-maximal inhibition (IC50) against Cholinesterase was determined as 50.4 µM; against Acetylcholinesterase, 10.9 µM.

Take `COc1ccccc1Nc1c([N+](=O)[O-])cnc2cc(OCCCN(C)Cc3ccccc3)c(OC)cc12`: the IC50 at Cholinesterase amounted to 8.67 µM; on Acetylcholinesterase, 7.9 µM.

As to `COc1cc2c(Nc3ccc(Cl)cc3)c([N+](=O)[O-])cnc2cc1OCCC[n+]1ccccc1`, the concentration for half-maximal inhibition (IC50) against Cholinesterase was found to be 14.2 µM; on Acetylcholinesterase it was 0.92 µM.

Take `COc1cc2c(Nc3ccccc3C)c([N+](=O)[O-])cnc2cc1OCCCN(C)Cc1ccccc1`: the 50% inhibitory concentration (IC50) at Cholinesterase was 29.7 µM; against Acetylcholinesterase, 10.1 µM.

Consider `COc1cc2c(Nc3cccc(O)c3)c([N+](=O)[O-])cnc2cc1OCCCN(C)Cc1ccccc1`, for which the IC50 against Cholinesterase was 10.8 µM; at Acetylcholinesterase, 0.71 µM.

Consider `COc1cc2c(Nc3ccc(C)cc3)c([N+](=O)[O-])cnc2cc1OCCCN(C)Cc1ccccc1`, for which the concentration for half-maximal inhibition (IC50) was determined as 73.6 µM against Cholinesterase and 11.8 µM against Acetylcholinesterase.

Take `COc1cc2c(Nc3ccc(Cl)cc3)c([N+](=O)[O-])cnc2cc1OCCCN(C)Cc1ccccc1`: the values for the IC50 at Cholinesterase and against Acetylcholinesterase were 17.4 µM and 1.88 µM, respectively.

Regarding `COc1cc2c(Nc3cccc(C(F)(F)F)c3)c([N+](=O)[O-])cnc2cc1OCCCN(C)Cc1ccccc1`, the concentration for half-maximal inhibition (IC50) was 55.4 µM against Cholinesterase and 7.78 µM against Acetylcholinesterase.

In the case of `COc1cc2c(Nc3cccc(Cl)c3)c([N+](=O)[O-])cnc2cc1OCCCN(C)Cc1ccccc1`, the figures for the half-maximal inhibitory concentration (IC50) at Cholinesterase and at Acetylcholinesterase were 15.2 µM and 0.83 µM, respectively.

For the compound `COc1cccc(Nc2c([N+](=O)[O-])cnc3cc(OCCCN(C)Cc4ccccc4)c(OC)cc23)c1`, the half-maximal inhibitory concentration (IC50) amounted to 9.19 µM against Cholinesterase and 1.72 µM against Acetylcholinesterase.

Regarding `COc1cc2c(Nc3ccccc3Cl)c([N+](=O)[O-])cnc2cc1OCCCN(C)Cc1ccccc1`, the IC50 stood at 2.65 µM against Cholinesterase and 0.86 µM against Acetylcholinesterase.

On to `COc1cc2c(Nc3ccc(Cl)cc3Cl)c([N+](=O)[O-])cnc2cc1OCCCN(C)Cc1ccccc1`, for which the results for the IC50 against Cholinesterase and against Acetylcholinesterase were 58.7 µM and 1.85 µM, respectively.
